Results on two compounds are retold here after publication PMC3065194 (Biochemical and biophysical research communications, 2010).

Assay [1] concerns the target integrin CD11b/CD18 (Mus musculus, UniProt P05555+P11835). Nature of the assay: Neutrophil adhesion assay. The conditions noted are these: WT B6 mouse neutrophils, Figure 3B. The format is cell-based. Put shortly: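 Peritoneal neutrophils were isolated from thioglycollate-stimulated 8–10-week-old WT B6 mice and suspended in TBS with 0.5% gelatin in ligand-coated wells. Cells were incubated 10 min at 37°C with 5 μM test compound plus agonist, either Mn²⁺ (0.1 mM) or PMA (15 nM). Plates were inverted 30 min at room temperature to remove non-adherent cells. Adherent cells were counted by imaging microscopy, in triplicate wells.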

The test system of assay [2] is integrin CD11a/CD18. The conditions noted are these: related integrin CD11a/CD18; cited from earlier work.

Sequence of integrin CD11b/CD18 (P05555 17-1153): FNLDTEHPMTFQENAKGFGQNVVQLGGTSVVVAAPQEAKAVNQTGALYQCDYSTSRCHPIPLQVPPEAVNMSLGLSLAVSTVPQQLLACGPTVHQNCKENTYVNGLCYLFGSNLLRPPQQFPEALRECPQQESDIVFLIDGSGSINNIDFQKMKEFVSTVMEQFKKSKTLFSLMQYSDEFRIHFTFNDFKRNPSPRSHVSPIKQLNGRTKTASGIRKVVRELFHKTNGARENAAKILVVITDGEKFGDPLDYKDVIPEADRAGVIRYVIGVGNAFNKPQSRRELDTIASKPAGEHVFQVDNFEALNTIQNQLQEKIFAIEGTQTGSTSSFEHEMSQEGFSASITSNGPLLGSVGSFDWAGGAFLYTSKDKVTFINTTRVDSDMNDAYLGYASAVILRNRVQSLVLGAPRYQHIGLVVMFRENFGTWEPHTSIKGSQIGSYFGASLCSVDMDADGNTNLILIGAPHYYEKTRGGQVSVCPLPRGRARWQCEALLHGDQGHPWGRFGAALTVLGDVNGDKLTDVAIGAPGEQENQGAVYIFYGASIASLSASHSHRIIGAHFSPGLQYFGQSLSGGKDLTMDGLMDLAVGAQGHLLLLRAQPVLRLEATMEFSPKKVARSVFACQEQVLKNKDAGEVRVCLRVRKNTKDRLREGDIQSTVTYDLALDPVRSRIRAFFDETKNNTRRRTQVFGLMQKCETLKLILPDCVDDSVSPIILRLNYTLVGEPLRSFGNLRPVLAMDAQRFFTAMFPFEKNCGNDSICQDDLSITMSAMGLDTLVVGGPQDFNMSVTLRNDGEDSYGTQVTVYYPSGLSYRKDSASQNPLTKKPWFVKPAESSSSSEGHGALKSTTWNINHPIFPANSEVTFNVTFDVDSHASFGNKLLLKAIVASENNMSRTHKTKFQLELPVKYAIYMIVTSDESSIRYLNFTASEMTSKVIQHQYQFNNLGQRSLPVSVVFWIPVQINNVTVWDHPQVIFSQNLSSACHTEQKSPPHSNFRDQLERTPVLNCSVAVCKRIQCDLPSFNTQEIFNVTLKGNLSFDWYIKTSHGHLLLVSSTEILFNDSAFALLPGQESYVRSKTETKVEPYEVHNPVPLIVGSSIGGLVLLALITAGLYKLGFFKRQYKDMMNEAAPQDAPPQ
Sequence of integrin CD11b/CD18 (P11835 24-771): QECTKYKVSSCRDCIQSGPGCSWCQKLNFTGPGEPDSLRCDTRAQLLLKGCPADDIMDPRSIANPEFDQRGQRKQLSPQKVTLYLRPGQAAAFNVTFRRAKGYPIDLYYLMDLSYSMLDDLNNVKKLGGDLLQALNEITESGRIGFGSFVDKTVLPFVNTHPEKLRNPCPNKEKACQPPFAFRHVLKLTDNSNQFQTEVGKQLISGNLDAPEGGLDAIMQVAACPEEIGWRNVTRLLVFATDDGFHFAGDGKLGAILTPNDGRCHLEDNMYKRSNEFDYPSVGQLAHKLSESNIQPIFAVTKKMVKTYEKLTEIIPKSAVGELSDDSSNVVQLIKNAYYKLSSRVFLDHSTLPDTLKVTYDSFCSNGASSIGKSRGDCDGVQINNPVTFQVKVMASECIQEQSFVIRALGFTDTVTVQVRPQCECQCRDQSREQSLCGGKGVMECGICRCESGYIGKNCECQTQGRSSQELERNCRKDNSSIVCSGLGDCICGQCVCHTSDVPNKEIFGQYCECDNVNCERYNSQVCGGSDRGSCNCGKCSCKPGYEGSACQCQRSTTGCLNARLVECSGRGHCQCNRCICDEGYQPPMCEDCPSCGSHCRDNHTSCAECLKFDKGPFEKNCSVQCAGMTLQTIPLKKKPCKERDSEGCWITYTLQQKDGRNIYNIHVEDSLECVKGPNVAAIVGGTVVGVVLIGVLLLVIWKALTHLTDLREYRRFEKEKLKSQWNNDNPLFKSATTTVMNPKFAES

As for `CCCCCCCCCCCCCC(=O)O[C@@H]1[C@@H](C)[C@@]2(O)[C@@H](C=C(CO)C[C@]3(O)C(=O)C(C)=C[C@@H]23)[C@@H]2C(C)(C)[C@]12OC(C)=O` [PMA, phorbol 12-myristate 13-acetate], the “neutrophil adhesion to Fg on integrin activation by agonist” value in assay [1] is on record as “dramatic increase”.

`CC[C@H](C)C(=O)O[C@H]1C[C@@H](C)C=C2C=C[C@H](C)[C@H](CC[C@@H]3C[C@@H](O)CC(=O)O3)[C@H]21` [lovastatin]: in assay [2], the IC50 is 25 µM.
